hERG rescue: hERG (human) protection from proarrhythmic block; CHO-hERG, FluxOR thallium flux, dofetilide IC70 present; activation (rescue from dofetilide block), less the hit threshold, % at 10 µM; 310,000 tested, 0.51% active; AID 1511;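 active = activation above the mean of controls blocked by dofetilide plus 5 SD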;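 also: thallium influx through hERG after potassium depolarization seen as dye fluorescence rise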
KCNK9 inh: human KCNK9 channel inhibition. Q9NPC2. HEK293 KCNK9, FluxOR thallium flux fluorescence; active compounds read low. B-score at 10 µM. 310,000 tested, 1.2% active;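 active = ratio B-score over 3 SD below the library mean, with starting fluorescence within 5 SD of its mean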;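 also: negative B-score means less thallium flux so channel inhibition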
KCNK3 block: human KCNK3 channel inhibition, primary screen. O14649. CHO-KCNK3 thallium flux, FluxOR fluorescence; active compounds read low. B-score at 10 µM. 340,000 tested, 0.84% active;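 active = B-score under library mean minus 4 SD, starting fluorescence ratio at most library mean plus 5 SD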;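 also: more negative B-score means stronger inhibition of thallium flux through KCNK3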
KCNQ1 inh: inhibitors of human KCNQ1 potassium channel. P51787. CHO-K1 KCNQ1, FluxOR thallium flux fluorescence; active compounds read high. B-score at 10 µM. 310,000 tested, 1.3% active;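 active = compounds whose thallium flux B-score, printed positive for inhibition, exceeds three library SD while starting fluorescence stays within three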;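 also: channel opened by potassium depolarization with thallium stimulus after 20 min compound exposure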
Target sequence (P51787 whole entry, looked up): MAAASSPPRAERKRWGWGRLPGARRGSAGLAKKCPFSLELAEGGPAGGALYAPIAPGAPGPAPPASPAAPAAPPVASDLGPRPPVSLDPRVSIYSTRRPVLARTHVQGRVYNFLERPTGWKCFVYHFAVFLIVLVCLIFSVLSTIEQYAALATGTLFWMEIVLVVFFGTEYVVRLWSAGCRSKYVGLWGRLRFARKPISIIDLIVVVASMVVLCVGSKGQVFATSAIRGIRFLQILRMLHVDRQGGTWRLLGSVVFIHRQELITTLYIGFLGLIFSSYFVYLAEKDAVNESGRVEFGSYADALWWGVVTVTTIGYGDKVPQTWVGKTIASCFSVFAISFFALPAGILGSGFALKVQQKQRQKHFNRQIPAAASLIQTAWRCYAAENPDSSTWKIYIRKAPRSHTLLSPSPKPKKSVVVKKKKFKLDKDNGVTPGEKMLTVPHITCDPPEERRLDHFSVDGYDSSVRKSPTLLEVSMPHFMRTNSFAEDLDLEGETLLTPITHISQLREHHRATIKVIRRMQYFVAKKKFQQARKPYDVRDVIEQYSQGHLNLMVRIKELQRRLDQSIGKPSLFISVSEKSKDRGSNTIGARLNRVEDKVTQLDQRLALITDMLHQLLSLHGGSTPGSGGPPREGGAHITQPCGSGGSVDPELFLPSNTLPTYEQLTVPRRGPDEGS
Kir21 inh: Kir2.1 (mouse) channel inhibition; P35561; HEK293-Kir2.1, FluxOR thallium flux fluorescence; active compounds read low; B-score at 10 µM; 310,000 tested, 0.85% active;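 active = fluorescence ratio B-score at or below minus 3 SD of library scores, with starting-brightness B-score within 2 SD, cut at about -4.2 in these data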;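 also: channel flux triggered by added potassium and thallium sulfate stimulus; B-score of peak minus minimum fluorescence over baseline after thallium stimulus; more negative B-score means stronger Kir2.1 block with less thallium influx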
KCNQ1 act: human KCNQ1 channel potentiation or activation; P51787; CHO-K1 KCNQ1, thallium flux FluxOR fluorescence; active compounds read high; B-score at 10 µM; 310,000 tested, 0.35% active; AID 2648;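 active = fluorescence ratio B-score, a plate-corrected score, at least three library SD, with initial intensity B-score within 5 SD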
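Assay system: stable KCNQ1 CHO-K1 line; medium: assay buffer, equal DMSO in all wells; timing: 90 min dye loading and 20 min compound exposure, both at room temperature; technique: kinetic FluxOR thallium fluorescence, 10-s 1-Hz baseline, 110-s post-stimulus read; read-out basis: B score of baseline-normalized fluorescence ratio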
KCNK9 inh conf: confirmation of human KCNK9 potassium channel inhibitors. shares compounds with KCNK9 inh. HEK293 KCNK9 cells, FluxOR thallium flux fluorescence. inhibition, % at 10 µM. 4,900 tested, 43% active. AID 492992;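 active = thallium signal inhibited by more than 5 SD of the compound-free buffer control wells, on both duplicate plates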;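 also: 0% = assay buffer control wells without compound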
Kir21 sel: tests whether KCNK9 modulators also affect mouse Kir2.1. inhibition, % at 10 µM. shares compounds with KCNK9 inh. Kir2.1 cells, FluxOR thallium flux fluorescence. 4,900 tested, 4% active;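 active = thallium signal drop more than 5 SD beyond the mean of the no-compound control wells, seen in both duplicate plates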;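 also: signal is fluorescence rise after thallium addition divided by baseline fluorescence; plate controls were assay buffer only for no effect and full block by chlorpromazine control for full effect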
HEK293 Tl ctr: second check of KCNK9 modulator effects in non-induced HEK293 cells. shares compounds with KCNK9 inh. FluxOR thallium flux. 4,900 tested, 40% active. inhibition, % at 10 µM;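 active = thallium signal drop beyond 5 SD of the untreated control mean, on both duplicate plates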;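 also: plate controls were buffer only IC0 wells for no effect and SID17386958 at its maximal inhibitory level for full effect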
Numbers without * were called inactive; i = inactive; · = not tested or not shown; ! = a repeat was not active. Sampled rows, rich in hits. Any-hit rate of the full collection: about 3.7%.

SMILES	hERG rescue	KCNK9 inh	KCNK3 block	KCNQ1 inh	Kir21 inh	KCNQ1 act	KCNK9 inh conf	Kir21 sel	HEK293 Tl ctr
CC(/C=N\N1CCN(Cc2ccc(C)cc2)CC1)=C\c1ccccc1	-5	i	i	i	0.81	i	i	i	i
O=c1[nH][nH]c(-c2ccccc2O)c1C(C[N+](=O)[O-])c1ccc(Br)cc1 (stereo not drawn)	-13	i	i	i	-2.9	i	·	·	·
N#CC(C#N)=Cc1cnc(N2CCN(c3ccccc3)CC2)s1	-4	i	i	i	1.3	i	·	·	·
Cc1cc(C)c2nc(NNC(=O)c3ccc(S(=O)(=O)N4CCCCC4)cc3)sc2c1	-12	i	i	i	0.09	i	i	i	i
Cc1ccc(CN2CCN(/N=C\C=C\c3ccccc3)CC2)cc1	-12	i	i	i	-0.89	i	i	i	i
CC(C)(C)c1ccc(OCC(=O)NNC(=S)NC(=O)c2ccco2)c(Br)c1	-13	i	i	i	1.4	56*	i	i	i
Cc1ccc(NCc2nc3ccccc3n2CCOc2ccccc2)cc1	-7	-12*	i	i	-0.23	i	40%*	i	38%*
CCOC(=O)CN1CC(C)(C)N(CC(=O)OCC)CC1(C)C	·	·	i	·	·	·	·	·	·
O=c1c(Cc2ccc(Cl)cc2Cl)c(O)ccn1Cc1ccc(Cl)cc1	-9	i	i	8*	0.95	i	i	i	i
COc1ccccc1NC(=O)c1ccc2c(c1)nnn2C	-6	i	i	i	-0.04	i	·	·	·
COc1cc(OC)nc(Oc2cccc(C(F)(F)F)c2)n1	-7	-10*	i	i	0.18	i	48%*	i	38%*
CC1CCCCC1NC(=O)c1cc(S(=O)(=O)N2CCOCC2)ccc1Cl (stereo not drawn)	·	·	i	·	·	·	·	·	·
O=C(c1ccccc1)c1ncc[nH]1	-4	i	i	i	0.75	i	·	·	·
O=C(Cc1coc2cc(O)ccc12)N1CCN(S(=O)(=O)c2ccc(Br)cc2)CC1	·	·	i	·	·	·	·	·	·
CCCCn1c(N)c(N(CCOC)C(=O)COc2ccc(OCC)cc2)c(=O)[nH]c1=O	-11	i	i	i	1.6	i	·	·	·
O=C(CCCc1ccccc1)NCCCc1ccccc1	0	i	i	i	0.07	i	i	i	i
CCOc1ncccc1C(=O)OC(C)C(=O)Nc1ccc(N2CCOCC2)cc1 (stereo not drawn)	·	·	i	·	·	·	·	·	·
Cc1ccccc1NC(=O)Cc1nc(COC(=O)c2ncc(Cl)c(Cl)c2Cl)cs1	·	·	i	·	·	·	·	·	·
CCOc1ccccc1NC(=O)COC(=O)c1cccc(-c2ccc(OC(C)=O)cc2)c1	-9	-10*	i	i	-2.2	i	i	i	32%*
Cc1ccc(C#N)c(SCc2cccc(Br)c2)n1	-4	-12*	i	i	0.53	i	42%*	i	48%*
O=C1c2ccc([N+](=O)[O-])cc2C(=O)N1c1ccc(Cl)cn1	-11	i	i	i	-2.2	i	·	·	·
NC(=NCCCCCCN=C(N)/N=C(\N)Nc1ccc(Cl)cc1)/N=C(\N)Nc1ccc(Cl)cc1	-5	-10*	i	i	-0.15	12*!	50%*	38%*	i
O=C(O)CSc1nnc(SCc2cccc3ccccc23)s1	-13	i	i	i	0.44	i	·	·	·
CCOC(=O)Cn1c(-c2ccccc2)nc2ccccc2c1=O	-12	i	i	i	-0.17	i	·	·	·
O=C(CCC1CCCC1)NCCS(=O)(=O)N1CCN(c2ccccc2)CC1	-9	i	i	i	-0.83	i	·	·	·
Cc1ccc(C)c(S(=O)(=O)NC2CCSC2=O)c1 (stereo not drawn)	·	·	i	·	·	·	·	·	·
